This is an account of results in PubChem BioAssay.

The source made the active and inactive calls.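 Rule for the calls, unless noted: active = a full or partial loss of lipid-probe fluorescence in the fish gall bladder, intestine or both, judged by eye; inactive = no fluorescence loss, or compound toxic to the fish.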

Assay [1] is described as follows: inhibitors of TNFa-induced NFkB p65 translocation, primary screen, imaging, HUVEC, MLSMR starter and 10KST1 sets (AID 438;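 active = inhibition above 20% together with a positive visual image hit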;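 note: compound added about 3h40 before a 20 min TNFalpha stimulation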;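 for inhibition: signal is the nuclear over cytoplasmic p65 intensity ratio per well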). The note with it: HUVEC TNFa-induced p65 nuclear translocation; cell count: measured here: nuclei count (cytotoxicity indicator), at 2.08 µM; inhibition: at 2 µM, stronger effect = higher value, 0% TNFa-plus-vehicle, 100% no-TNFa wells.
Assay [2] in a line: endothelial E-selectin expression blockers – imaging, HUVEC, immunofluorescence, MLSMR starter and 10KST1 sets, primary screen (AID 487;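 active = visually confirmed hit in the image check and inhibition above 20%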;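 for inhibition: signal is fraction of cell area covered by stained E-selectin grains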;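 for nuclei count: 100% = median nuclei count of all wells on the same plate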). The note with it: HUVEC TNFalpha-induced E-selectin immunofluorescence imaging, at 2 µM; inhibition: stronger effect = higher value; nuclei count: measured here: cell number, toxicity.
Assay [3] can be described thus: Primary imaging screen for DUSP6 inhibitors that restore phospho-Erk in transfected HeLa cells, chemical complementation (AID 609;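 active = compounds giving at least 50% inhibition in the cell-based MKP-3 phosphatase rescue imaging test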;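 for inhibition: phospho-Erk level distribution per well compared with pooled transfected vehicle control wells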). The settings on record: HeLa MKP-3 transfected, phospho-Erk imaging KS statistic, at 10 µM, cells stimulated with TPA for 15 min.
The target of assay [4] is Dual specificity protein phosphatase 6 (Homo sapiens) (UniProt Q16828). Described as above. The note with it: HeLa MKP-3 transfected, phospho-Erk imaging KS statistic; at 10 µM; stronger effect = higher value; cells stimulated with TPA for 15 min.
Chain of Dual specificity protein phosphatase 6 (Homo sapiens) (Q16828 whole entry, looked up): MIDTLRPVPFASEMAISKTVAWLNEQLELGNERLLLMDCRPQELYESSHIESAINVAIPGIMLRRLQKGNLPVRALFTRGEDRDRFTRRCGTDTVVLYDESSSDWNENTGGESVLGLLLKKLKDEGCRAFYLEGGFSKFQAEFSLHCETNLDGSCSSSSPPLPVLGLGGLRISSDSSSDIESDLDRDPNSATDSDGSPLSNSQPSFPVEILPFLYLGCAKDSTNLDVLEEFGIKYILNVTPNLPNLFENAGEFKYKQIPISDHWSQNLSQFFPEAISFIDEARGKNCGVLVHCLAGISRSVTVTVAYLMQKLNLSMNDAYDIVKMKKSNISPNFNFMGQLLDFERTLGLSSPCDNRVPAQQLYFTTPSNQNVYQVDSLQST
Assay [5] has as its target Voltage-gated potassium channel subunit beta-2 (Rattus norvegicus) (UniProt P62483). The assay can be described thus: inhibitors of rat Kvbeta2 reductase activity – biochemical, NADPH fluorescence, primary screen (AID 622;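 active = fluorescence slope higher than the sample average by over 3 SD, cut at about -0.22 in these data, passing the limit was not always enough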;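 note: slope of raw intensity against log time taken from 70 to 1610 s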). The settings on record: recombinant KvBeta, 4-cyanobenzaldehyde reduction, at 10 µM, stronger effect = higher value.
For assay [6] the target is unchanged. The assay can be described thus: enhancers of rat Kvbeta2 NADPH turnover – biochemical, NADPH fluorescence, primary screen (AID 623;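 active = NADPH fluorescence slope more negative than the mean of all samples by about 3 SD, 99.7% confidence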;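 note: fluorescence intensity change per second fitted from 20 to 320 s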). The settings on record: Recombinant KvBeta, NADPH fluorescence decrease slope, 10 min; at 10 µM; stronger effect = lower value.
For assay [7], the target named is Alpha-2C adrenergic receptor (Homo sapiens) (UniProt P18825). The experiment in a line: compounds altering alpha2C-coupled GIRK flux – cell-based, HEK293 alpha2C/GIRK1/2, thallium flux, primary screen (AID 624;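 active = fluorescence slope after compound addition differing from the mean of all screened samples at 99.7% confidence, in either direction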;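 note: slope of fluorescence ratio to pre-addition baseline per second over 15 to 24 s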). The settings on record: thallium flux BTC fluorescence, at 10 µM, actives lie on both sides.
Chain of Alpha-2C adrenergic receptor (Homo sapiens) (P18825 whole entry, looked up): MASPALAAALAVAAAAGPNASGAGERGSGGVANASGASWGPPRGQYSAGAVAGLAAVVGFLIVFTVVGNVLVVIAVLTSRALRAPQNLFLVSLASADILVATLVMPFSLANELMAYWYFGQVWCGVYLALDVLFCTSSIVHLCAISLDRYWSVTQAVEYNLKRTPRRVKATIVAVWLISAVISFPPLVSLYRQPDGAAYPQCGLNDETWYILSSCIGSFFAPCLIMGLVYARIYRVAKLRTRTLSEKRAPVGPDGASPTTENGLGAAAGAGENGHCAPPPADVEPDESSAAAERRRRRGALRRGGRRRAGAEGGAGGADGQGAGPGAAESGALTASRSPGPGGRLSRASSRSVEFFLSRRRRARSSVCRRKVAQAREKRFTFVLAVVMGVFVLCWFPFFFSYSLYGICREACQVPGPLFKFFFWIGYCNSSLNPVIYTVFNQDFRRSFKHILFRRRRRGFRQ
Assay [8] can be described thus: inhibitors of larval lipid processing in zebrafish, primary screen, whole organism, PED6 fluorescence, gall bladder and intestine (AID 686).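 Note: larvae 5 to 7 days old with five fish per well; signal comes from phospholipase A2 cleavage of quenched PED6 carried via bile.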 The settings on record: Zebrafish larvae PED6 lipid processing, fluorescence scoring; screened at 20 µM (by protocol). In a few lines: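 Incubation: overnight exposure of larvae to compound plus PED6 / Test system: live zebrafish larvae aged 5-7 days, whole organism / Amount: 5 larvae per well / Read-out basis: visual per-well fluorescence inhibition score / Signal: visual fluorescence microscopy scoring of gall bladder, gut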

A short description of assay [9]: loss of swimming-algae plug formation – whole organism, Chlamydomonas reinhardtii, WT vs cilia-less mutant, absorbance, 96-well, primary screen (AID 463189;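 active = inhibition at or above 50% relative to wild type and mutant plate controls; inactive = inhibition below 50%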;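 note: 0% = wild type cc124 cells in DMSO and 100% = ciliumless bld1 mutant cells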). The note with it: Chlamydomonas reinhardtii gravitaxis, OD600 absorbance, 2 days; at 10 µM; stronger effect = higher value.
Where [10] appears, read: measured here: cell density z-score.
[11] abbreviates: measured here: nuclear c-Myc green intensity z-score.
[12] abbreviates: measured here: nuclear pErk red intensity z-score, stronger effect = higher value.

Chain of Voltage-gated potassium channel subunit beta-2 (Rattus norvegicus) (P62483 whole entry, looked up): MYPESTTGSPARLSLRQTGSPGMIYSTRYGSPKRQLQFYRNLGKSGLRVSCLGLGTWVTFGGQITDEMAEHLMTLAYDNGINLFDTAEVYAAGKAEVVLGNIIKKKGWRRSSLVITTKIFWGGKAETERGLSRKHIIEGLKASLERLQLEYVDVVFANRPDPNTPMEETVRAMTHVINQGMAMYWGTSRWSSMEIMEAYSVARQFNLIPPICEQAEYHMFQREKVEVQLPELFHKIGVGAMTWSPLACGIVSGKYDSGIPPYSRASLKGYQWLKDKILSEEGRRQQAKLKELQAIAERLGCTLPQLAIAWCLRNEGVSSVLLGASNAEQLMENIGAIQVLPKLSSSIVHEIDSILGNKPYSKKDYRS

As to `Cc1nc(N2CCN(Cc3ccccc3)CC2)c(C#N)c2c1COC(C)(C)C2`, the cell count in [1] worked out at 686. In addition, the inhibition in assay [1] was -5.4% (inactive); in assay [2], -178% (inactive); in assay [4], 3.66% (inactive); in [9], -5.61% (inactive). Also, the nuclei count in assay [2] came to 195%. Further, the z-score was 0.66 in assay [3] (setting [10]), -1.21 in assay [3] (setting [11]) and 0.193 in [3] (setting [12]). Besides, the fluorescence slope in assay [5] was -0.487 (inactive). In addition, in assay [6], the NADPH fluorescence slope was -0.000123 (inactive). For the same molecule, in [7], the slope is 0.00373 (inactive). The molecule was classed as inactive in assay [8].
For the molecule `Cc1nccn1-c1cc(C(C)C)c(C#N)c2nc3ccccc3n12`, the cell count in assay [1] is 468. Besides, the inhibition in [1] was -22.6% (inactive); in [2] it was -68.2% (inactive); in assay [4] it was 8.31% (inactive); in assay [9] it was 23% (inactive). Also, in assay [2], the nuclei count turned out to be 140%. In addition, the figures for the z-score in assay [3] (setting [10]), in assay [3] (setting [11]) and in assay [3] (setting [12]) were 1.43, -0.347 and -0.664, respectively. The fluorescence slope in assay [5] is -0.524 (inactive). Also, the NADPH fluorescence slope in [6] was -2.8e-05 (inactive). Besides, the slope in assay [7] is 0.0063 (inactive). For the same molecule, in assay [8], the molecule was classed as inactive.
Regarding `COc1cc(-c2nn3c(-c4ccco4)nnc3s2)cc(OC)c1OC`, in assay [1], the cell count was 483. Also, the inhibition in assay [1] was -2.2% (inactive); in assay [2] it was -67.5% (inactive); in [4], -2.47% (inactive); in assay [9], 4.86% (inactive). The same molecule returned a nuclei count in [2] of 99.3%. The z-score in assay [3] (setting [10]) was -0.638; in assay [3] (setting [11]), -0.467; in assay [3] (setting [12]), 0.841. In assay [5], the fluorescence slope is -0.471 (inactive). For the same molecule, the NADPH fluorescence slope in assay [6] is 3.2e-05 (inactive). Moreover, the slope in assay [7] is 0.0061 (inactive). The molecule was called inactive in assay [8].
`C#CCSC1=C(C#N)C(c2cccs2)C(C(=O)OCC)=C(C)N1` (centres undefined): the cell count in assay [1] was determined as 674. Moreover, the inhibition was -1.7% (inactive) in assay [1], -59.4% (inactive) in [2], -7.28% (inactive) in [4] and -6.51% (inactive) in assay [9]. Further, the nuclei count in [2] came to 167%. Also, the z-score was -0.719 in [3] (setting [10]), 0.591 in assay [3] (setting [11]) and 0.242 in [3] (setting [12]). The fluorescence slope in assay [5] was -0.417 (inactive). Moreover, in [6], the NADPH fluorescence slope is 4.3e-06 (inactive). The slope in assay [7] is 0.00405 (inactive). Also, in assay [8], the molecule was called inactive.
Consider `C=CCOC(=O)C1=C(C)NC(SCC(=O)N(CC)CC)=C(C#N)C1c1ccccc1` (centres undefined), for which the cell count in assay [1] is 348. Further, the inhibition in assay [1] is -0.8% (inactive); in assay [2], -27.9% (inactive); in [4] it was -0.584% (inactive); in assay [9], 4.36% (inactive). Besides, in [2], the nuclei count was found to be 140%. Moreover, the z-score is 1.19 in assay [3] (setting [10]), 0.414 in assay [3] (setting [11]) and -0.822 in assay [3] (setting [12]). For the same molecule, the fluorescence slope in assay [5] is -0.405 (inactive). Further, the NADPH fluorescence slope in [6] was -1.3e-05 (inactive). Also, in assay [7], the slope is 0.00552 (inactive). Also, the molecule was called inactive in assay [8].
On to `COc1cc(C2NC(=O)NC(C)=C2C(=O)Nc2cccc(C)c2C)cc(OC)c1OC` (centres undefined), for which the cell count in [1] was determined as 566. Also, the inhibition in assay [1] was -3.3% (inactive); in [2] it was -47.5% (inactive); in assay [4], -2.91% (inactive); in assay [9], -6.92% (inactive). Besides, the nuclei count in [2] was 183%. The z-score is 0.296 in assay [3] (setting [10]), 0.344 in assay [3] (setting [11]) and -0.592 in [3] (setting [12]). In addition, the fluorescence slope in assay [5] is -0.35 (inactive). Besides, the NADPH fluorescence slope in assay [6] was -1.5e-05 (inactive). Moreover, the slope in [7] was 0.00551 (inactive). In addition, the molecule was classed as inactive in [8].
As for `COC(=O)c1ccc(=O)n(Cc2ccc3c(c2)OCO3)c1`, in assay [1], the cell count came out at 394. The inhibition in [1] was -2.1% (inactive); in assay [2], -128% (inactive); in assay [4] it was 2.46% (inactive); in assay [9], -6.36% (inactive). In addition, in assay [2], the nuclei count is 137%. Also, the figures for the z-score in assay [3] (setting [10]), in [3] (setting [11]) and in assay [3] (setting [12]) were 2.55, 0.425 and -1.58, respectively. Also, the fluorescence slope in [5] is -0.427 (inactive). In addition, in [6], the NADPH fluorescence slope was -4.6e-05 (inactive). Moreover, in [7], the slope is 0.00627 (inactive). Besides, the call in assay [8] was inactive.
For `CCCCOc1ccc(C2CC(=O)N(C)C2=O)cc1` (centres undefined), in assay [1], the cell count was determined as 641. Moreover, the inhibition in assay [1] was -9.7% (inactive); in [2], 63.8% (inactive); in [4], 7.48% (inactive); in assay [9], 3.29% (inactive). Further, the nuclei count in assay [2] was 175%. The z-score in assay [3] (setting [10]) was -0.371; in [3] (setting [11]), -0.965; in assay [3] (setting [12]) it was 1.92. Also, the fluorescence slope in assay [5] is -0.516 (inactive). For the same molecule, the NADPH fluorescence slope in assay [6] was -6.5e-05 (inactive). For the same molecule, in assay [7], the slope was 0.00432 (inactive). In addition, the molecule was classed as inactive in assay [8].
Turning to `Fc1ccc2[nH]c3c(N4CCN(c5ccccc5)CC4)ncnc3c2c1`, the cell count in assay [1] is 424. Also, the inhibition in [1] was 5.2% (inactive); in [2], -109% (inactive); in [4], 6.04% (inactive); in assay [9], -1.66% (inactive). In assay [2], this molecule registered a nuclei count of 93.6%. Moreover, the z-score in assay [3] (setting [10]) was -1.72; in assay [3] (setting [11]), -0.345; in [3] (setting [12]), 0.928. Further, the fluorescence slope in [5] is -0.334 (inactive). In addition, the NADPH fluorescence slope in assay [6] is 6.6e-06 (inactive). The slope in [7] was 0.005 (inactive). In assay [8], the molecule was classed as inactive.
As for `COc1ccc(/C(O)=C2\C(=O)C(=O)N(CCN(C)C)C2c2cccc(OC)c2OC)cc1` (centres undefined), in assay [1], the cell count came to 614. The inhibition in assay [1] is -5.4% (inactive); in assay [2], -56.5% (inactive); in assay [4] it was 9.61% (inactive); in [9] it was -2.59% (inactive). The nuclei count in assay [2] worked out at 192%. In addition, the z-score in [3] (setting [10]) is 0.97; in assay [3] (setting [11]), 0.147; in assay [3] (setting [12]), -0.253. Also, in [5], the fluorescence slope was -0.338 (inactive). In addition, in [6], the NADPH fluorescence slope is -2.9e-05 (inactive). For the same molecule, the slope in assay [7] is 0.00479 (inactive). For the same molecule, the molecule was classed as inactive in assay [8].
On to `COc1c(O)ccc2cnn(-c3ccccc3C)c(=O)c12`, for which the cell count in assay [1] is 557. The inhibition is -2.9% (inactive) in assay [1], -53.4% (inactive) in assay [2], 9.61% (inactive) in [4] and 1.71% (inactive) in [9]. The molecule also came in with a nuclei count in assay [2] of 180%. In addition, the results for the z-score in assay [3] (setting [10]), in [3] (setting [11]) and in assay [3] (setting [12]) were -1.01, 0.966 and 0.382, respectively. Moreover, in assay [5], the fluorescence slope is -0.35 (inactive). The NADPH fluorescence slope in assay [6] was -1.2e-05 (inactive). Also, the slope in [7] is 0.00472 (inactive). Besides, in assay [8], the result was inactive.
In the case of `COc1cc(C2C3C(=O)N(c4ccc(F)cc4)C(=O)C3ON2c2ccccc2)ccc1O` (centres undefined), the cell count in assay [1] came to 470. The inhibition in [1] is -13.5% (inactive); in assay [2], -60% (inactive); in assay [4], -13.3% (inactive); in assay [9] it was 16.5% (inactive). In assay [2], this molecule registered a nuclei count of 137%. Also, the values for the z-score in assay [3] (setting [10]), in assay [3] (setting [11]) and in assay [3] (setting [12]) were -1.73, -0.628 and 0.0709, respectively. For the same molecule, in [5], the fluorescence slope is -0.498 (inactive). The NADPH fluorescence slope in [6] is -3.2e-05 (inactive). For the same molecule, in assay [7], the slope was 0.00461 (inactive). In addition, in assay [8], the call was inactive.
Turning to `CCCC(=O)N1CCN(c2nc(CC(C)C)c3c(c2C#N)CCC3)CC1`, the cell count in assay [1] was determined as 529. The inhibition is -8.3% (inactive) in assay [1], -117% (inactive) in [2], -5.26% (inactive) in assay [4] and -3.24% (inactive) in assay [9]. In assay [2], the nuclei count was found to be 130%. In addition, the results for the z-score in [3] (setting [10]), in [3] (setting [11]) and in assay [3] (setting [12]) were -0.247, 0.583 and 0.103, respectively. The fluorescence slope in assay [5] was -0.5 (inactive). Besides, the NADPH fluorescence slope in [6] is -1.9e-05 (inactive). Moreover, the slope in assay [7] was 0.00433 (inactive). Moreover, the result in assay [8] was inactive.

In general, inhibition refers to the drop in the measured response relative to a control, in per cent.
